Experimental data from different studies.
Protocols differ between the studies behind these lines. pEC50, pIC50: −log10 of the molar value. In brackets after ≈: the same amount, converted by molar mass.

SMILES	tested on	test	setting	measurement	result
C#CCOC(=O)ON=C1C=CC(=C(C#N)c2ccccc2)C=C1	Candidozyma auris	microbial growth, broth dilution	48 h	MIC	16 mg/L (≈ 52.6 µM)
COc1ccc(C2NCCc3cc(O)c(O)cc32)cc1O (stereo not drawn)		DPPH scavenging, absorbance	30 min, dark	pIC50	4.73
CN(C)CCNC(=O)c1ccc(-c2nc3ccc4[nH]ncc4c3c3c2CCCC3)cc1	NOMO-1	cell growth or viability	72 h	GI50	0.568 µM
C[C@H](N)C(=O)Nc1ccccc1/N=c1\cc(-c2ccc3c(c2)OCCO3)oc2c(N)cccc12	MCF7	cell growth or viability, CCK-8	1 µM	inhibition	7.27%
CCOC(=O)C1=C(CCl)NC(=O)NC1c1ccc(OC)cc1 (stereo not drawn)		DPPH scavenging		pIC50	3.82
CCCCCCCCC1NCCc2cc(O)c(O)cc21 (stereo not drawn)		DPPH scavenging, absorbance	30 min, dark	pIC50	4.19
CCOC(=O)C1=C(CSC2=NCCS2)NC(=O)NC1c1ccc(C(C)C)cc1 (stereo not drawn)		DPPH scavenging		pIC50	3.72
O=C(C[C@@H](C(F)F)n1ccc(F)n1)N1CCC(O)(Cn2cnc3c(cnn3-c3ccc(F)cc3)c2=O)CC1	CAPAN-1	cell growth or viability, SRB	27.43 nM, 5 days	viability	66.3%
CCOC(=O)C1=C(CSC2=NCCS2)NC(=O)NC1c1cccc(Cl)c1 (stereo not drawn)		DPPH scavenging		pIC50	3.85
CC(C)=CC1NCCc2cc(O)c(O)cc21 (stereo not drawn)		DPPH scavenging, absorbance	30 min, dark	pIC50	4.27
CCOC(=O)C1=C(CSC2=NCCS2)NC(=O)NC1c1cccc(C)c1 (stereo not drawn)		DPPH scavenging		pIC50	3.65
CN(C)CCNC(=O)c1ccc(-c2nc3ccc4[nH]ncc4c3c3c2CCCCC3)cc1	NOMO-1	cell growth or viability	72 h	GI50	2.27 µM
N#CC(=C1C=CC(=NOC(=O)OCc2ccccc2)C=C1)c1ccccc1	Candidozyma auris	microbial growth, broth dilution	48 h	MIC	64 mg/L (≈ 180 µM)
Cc1n[nH]c2ccc3nc(-c4ccc(C(=O)NCCN(C)C)cc4F)c4c(c3c12)CCCC4	NOMO-1	cell growth or viability	72 h	GI50	0.292 µM
CCOC(=O)C1=C(CSC2=NCCS2)NC(=O)NC1c1cccc(F)c1 (stereo not drawn)		DPPH scavenging		pIC50	3.70
Oc1cc2c(cc1O)C(CCc1ccccc1)NCC2 (stereo not drawn)		DPPH scavenging, absorbance	30 min, dark	pIC50	4.75
C[C@H](Nc1ccc2c(c1)OCCn1cc(N3C(=O)OC[C@H]3C(F)F)nc1-2)C(N)=O	HCC1954	cell growth or viability, ATP luminescence	5 days	pEC50	6.81
C#CCON=C1C=CC(=C(C#N)c2ccccc2)C=C1	Candidozyma auris	microbial killing, broth dilution	48 h	MFC	64 mg/L (≈ 246 µM)
Oc1cccc(-c2nc(N3CCOCC3)c3oc4ncccc4c3n2)c1	MCF7	cell growth or viability, CCK-8	1 µM	inhibition	13.9%
C=CC(=O)ON=C1C=CC(=C(C#N)c2ccccc2)C=C1	Candidozyma auris	microbial killing, broth dilution	48 h	MFC	16 mg/L (≈ 57.9 µM)
COc1cc(C2NCCc3cc(O)c(O)cc32)ccc1O (stereo not drawn)		DPPH scavenging, absorbance	30 min, dark	pIC50	5.09
CCOC(=O)C1=C(CSC2=NCCS2)NC(=O)NC1c1ccc(F)cc1 (stereo not drawn)		DPPH scavenging		pIC50	3.80
Cc1n[nH]c2ccc3nc(-c4ccc(C(=O)NCCN(C)C)cc4F)c4c(c3c12)CCCCC4	NOMO-1	cell growth or viability	72 h	GI50	2.73 µM
CC(=O)ON=C1C=CC(=C(C#N)c2ccccc2)C=C1	Candidozyma auris	microbial growth, broth dilution	48 h	MIC	16 mg/L (≈ 60.5 µM)
CS(=O)(=O)NCCC(=O)Nc1ccccc1/N=c1\cc(-c2ccc3nc(N)oc3c2)oc2ccccc12	MCF7	cell growth or viability, CCK-8	1 µM	inhibition	2%
CN(C)CCNC(=O)c1ccc(-c2nc3ccc4[nH]ncc4c3c3c2CCCCC3)c(F)c1	NOMO-1	cell growth or viability	72 h	GI50	1.33 µM
Oc1cc2c(cc1O)C(Cc1ccccc1)NCC2 (stereo not drawn)		DPPH scavenging, absorbance	30 min, dark	pIC50	4.70
